Measured values reported in ChEMBL document CHEMBL4196122, “Design, Synthesis, and Biological Evaluation of Allosteric Effectors That Enhance CO Release from Carboxyhemoglobin” (ACS Med Chem Lett, 2018).

Assays:
[1] = molecular target: T1, Hemoglobin HbA (Homo sapiens) (UniProt P69905+P68871); assay: Binding affinity to hemoglobin (unknown origin) assessed as increase in release of carbon monooxide from carboxyhemoglobin by measuring half life of carboxyhemoglobin at 20:1 compound/Hb tetramer ratio incubated for 1 hr measured every 15 mins for 90 mins (reference value: 80 +/- 0.3 min); format: protein-complex assay
T1 sequence (P68871 2-147 partner limits assumed): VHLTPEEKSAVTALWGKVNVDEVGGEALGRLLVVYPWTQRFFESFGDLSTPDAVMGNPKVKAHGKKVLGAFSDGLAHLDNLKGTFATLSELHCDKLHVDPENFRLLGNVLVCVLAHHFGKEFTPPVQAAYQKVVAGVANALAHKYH
T1 sequence (P69905 2-142 limits assumed): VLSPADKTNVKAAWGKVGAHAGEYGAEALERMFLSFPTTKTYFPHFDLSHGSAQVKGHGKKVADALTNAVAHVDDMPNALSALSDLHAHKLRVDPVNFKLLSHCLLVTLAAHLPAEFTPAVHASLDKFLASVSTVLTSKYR

[2] = molecular target: T1, Hemoglobin HbA (Homo sapiens); assay: Binding affinity to hemoglobin (unknown origin) assessed as increase in release of carbon monooxide from carboxyhemoglobin by measuring half life of carboxyhemoglobin at 5:1 compound/Hb tetramer ratio incubated for 1 hr measured every 15 mins for 90 mins (reference value: 80 +/- 0.3 min); format: protein-complex assay
[3] = Hemolytic activity against human RBC assessed as fraction of extracellular Hb level at 1 mM after 1 hr relative to total Hb level; format: ADME, cell-based, Erythrocyte; details: red blood cells (erythrocytes), read-out: Activity
Outline: (§1)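 Human red blood cells (50 µM Hb) incubated with compound at 1 mM in 0.1 vol % DMSO. Read-out is extracellular Hb as a fraction of total Hb. "-" denotes less than 1% of total Hb released.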

[4] = Aqueous solubility of the compound in DMSO/[…] solution at 2.5 mM; format: physicochemical; details: 2500 µM
Outline: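 Compound made up at 2.5 mM in DPBS containing 1 vol% DMSO. Scored by visual inspection of the solution: "+" if no aggregates or crystals are seen, "-" if aggregates or crystals appear.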

[5] = (§2) Hemolytic activity against human RBC assessed as increase in fraction of extracellular Hb level at 1 mM after 1 hr; format: ADME, cell-based, Erythrocyte; details: red blood cells (erythrocytes), read-out: Activity; outline: as §1
Erythrocyte = assay: as §2; format: ADME, cell-based; details: erythrocyte, 1 h, 1000 µM; outline: as §1
[6] = molecular target: T1, Hemoglobin HbA (Homo sapiens); assay: Binding affinity to hemoglobin (unknown origin) assessed as partial oxygen pressure at which 50% of Hb is oxygenated (reference value: 17 +/- 0.3 mmHg); format: protein-complex assay

Question: Which T1/2 [1] does the source give for `Cc1cc(C)cc(C(=O)N[C@H](Cc2ccc(-c3c(CO)noc3C)cc2)C(=O)N[C@@H](Cc2c[nH]c3ccccc23)C(=O)O)c1` here?
Answer: 1.08 h

Question: What about the T1/2 [2] of the same molecule?
Answer: 1.17 h

Question: What about the hemolysis at 1 h, 1000 µM [3] of the same molecule?
Answer: < 1%

Question: What about the solubility [4] of the same molecule?
Answer: Soluble

Question: For `Cc1cc(C)cc(C(=O)N[C@H](Cc2ccc(-c3c(C(=O)O)noc3C)cc2)C(=O)N[C@@H](Cc2c[nH]c3ccccc23)C(=O)O)c1`, which T1/2 [1] is on record?
Answer: 1.18 h

Question: What about the T1/2 [2] of the same molecule?
Answer: 1.3 h

Question: And the hemolysis at 1 h, 1000 µM [3]?
Answer: < 1%

Question: And the solubility [4]?
Answer: Soluble

Question: For `Cc1cc(C)cc(C(=O)N[C@H](Cc2ccccc2)C(=O)N[C@@H](Cc2c[nH]c3ccccc23)C(=O)O)c1`, which T1/2 [1] is on record?
Answer: 1.05 h

Question: And the hemolysis at 1 h, 1000 µM [3]?
Answer: < 1%

Question: And the solubility [4]?
Answer: Insoluble

Question: With `Cc1cc(C)cc(C(=O)N[C@H](Cc2ccc(-c3cncnc3)cc2)C(=O)N[C@@H](Cc2c[nH]c3ccccc23)C(=O)O)c1` as the molecule, how does the T1/2 [1] read?
Answer: 1.28 h

Question: And the T1/2 [2]?
Answer: 1.33 h

Question: And the hemolysis at 1 h, 1000 µM [3]?
Answer: < 1%

Question: And the solubility [4]?
Answer: Soluble

Question: What does the source list for `Cc1cc(C)cc(C(=O)N[C@H](Cc2ccc(-c3c(C)noc3C)cc2)C(=O)N[C@@H](Cc2c[nH]c3ccccc23)C(=O)O)c1`?
Answer: T1/2 [1]: 0.95 h; T1/2 [2]: 1.2 h; hemolysis at 1 h, 1000 µM [3]: < 1%; solubility [4]: Insoluble

Question: Which T1/2 [1] does the source give for `Cc1cc(C)cc(C(=O)N[C@H](Cc2ccc(-c3ccco3)cc2)C(=O)N[C@@H](Cc2c[nH]c3ccccc23)C(=O)O)c1` here?
Answer: 1 h

Question: What about the T1/2 [2] of the same molecule?
Answer: 1.18 h

Question: And the hemolysis at 1 h, 1000 µM [5]?
Answer: 1 to 2%

Question: And the solubility [4]?
Answer: Insoluble

Question: Which results are given for `Cc1cc(C)cc(C(=O)N[C@H](Cc2ccc(-c3ccc(CN(C)C)o3)cc2)C(=O)N[C@@H](Cc2c[nH]c3ccccc23)C(=O)O)c1`?
Answer: T1/2 [1]: 1.12 h; T1/2 [2]: 1.2 h; hemolysis at 1 h, 1000 µM [3]: < 1%; solubility [4]: Insoluble

Question: Which results are given for `Cc1cc(C)cc(C(=O)N(C)[C@H](Cc2ccccc2)C(=O)N[C@@H](Cc2c[nH]c3ccccc23)C(=O)O)c1`?
Answer: T1/2 [1]: 1.08 h; T1/2 [2]: 1.23 h; hemolysis at 1 h, 1000 µM [3]: < 1%; solubility [4]: Insoluble

Question: With `Cc1cc(C)cc(C(=O)N[C@H](Cc2ccc(-c3ccccc3)cc2)C(=O)N[C@@H](Cc2c[nH]c3ccccc23)C(=O)O)c1` as the molecule, how does the T1/2 [1] read?
Answer: 1.07 h

Question: What about the T1/2 [2] of the same molecule?
Answer: 1.15 h

Question: And the hemolysis at 1 h, 1000 µM [3]?
Answer: < 1%

Question: And the solubility [4]?
Answer: Insoluble

Question: Which T1/2 [2] does the source give for `Cc1cc(C)cc(C(=O)N(C)[C@H](Cc2ccc(-c3ccccc3)cc2)C(=O)N[C@@H](Cc2c[nH]c3ccccc23)C(=O)O)c1` here?
Answer: 1.15 h

Question: And the Activity (Erythrocyte)?
Answer: Toxic

Question: What about the solubility [4] of the same molecule?
Answer: Insoluble

Question: What about the Activity [6] of the same molecule?
Answer: 19 mmHg

Question: What does the source list for `Cc1cc(C)cc(C(=O)N[C@H](Cc2ccc(-c3cnn(C)c3)cc2)C(=O)N[C@@H](Cc2c[nH]c3ccccc23)C(=O)O)c1`?
Answer: T1/2 [1]: 1.15 h; T1/2 [2]: 1.23 h; hemolysis at 1 h, 1000 µM [3]: < 1%; solubility [4]: Soluble
